Source: ChEMBL document CHEMBL4152390, “Discovery of the First-in-Class Dual Histone Deacetylase-Proteasome Inhibitor” (J Med Chem, 2018)
Active and inactive are the calls of the source. The rule behind the calls is not given here. Where a SMILES comes first, the peptide text is derived from it. The star is where a group is joined. Cbz = O=C(OCc1ccccc1)*

Tests used:
SEM cells [1] = experiment: Inhibition of proteasome in human SEM cells assessed as increase in aggresome accumulation at 3 uM after 18 hrs by fluorescence microscopic method; assay type: cell-based
Summary of the method: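 SEM cells exposed for 18 h, then labeled with a proteostat aggresome detection kit with DNA counterstain per kit guidelines; aggresomes imaged by fluorescence microscopy with a 63X objective.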

SEM cells [2] = experiment: Inhibition of proteasome in human SEM cells assessed as increase in aggresome accumulation at 3 uM after 18 hrs by FACS analysis; assay type: cell-based
Summary of the method: (§1)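 Cells treated 18 h, then stained with a proteostat aggresome dye plus DNA stain. Imaged by fluorescence microscopy (63X objective) or analysed by FACS, with aggresome propensity factor from relative mean fluorescence intensity.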

[3] = molecular target: T1, Proteasome Macropain subunit MB1 (Homo sapiens, UniProt P28074); experiment: Inhibition of chymotrypsin-like activity of 20S proteasome in human SEM cells using Suc-LLVY aminoluciferin as substrate after 2 hrs by proteasome-Glo assay; assay type: cell-based
T1 sequence (P28074 whole entry): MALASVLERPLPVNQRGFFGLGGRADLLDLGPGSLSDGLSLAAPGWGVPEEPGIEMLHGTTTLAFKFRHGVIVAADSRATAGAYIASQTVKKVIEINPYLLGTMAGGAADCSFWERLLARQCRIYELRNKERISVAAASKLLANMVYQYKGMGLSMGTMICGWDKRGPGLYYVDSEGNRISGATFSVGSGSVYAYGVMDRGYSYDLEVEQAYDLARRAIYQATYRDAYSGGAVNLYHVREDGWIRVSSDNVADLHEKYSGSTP

[4] = molecular target: T1, Proteasome Macropain subunit MB1; experiment: Inhibition of chymotrypsin-like activity of 20S proteasome in imatinib-resistant human SUP-B15 cells using Suc-LLVY aminoluciferin as substrate after 2 hrs by proteasome-Glo assay; assay type: cell-based
[5] = molecular target: T1, Proteasome Macropain subunit MB1; experiment: Inhibition of chymotrypsin-like activity of 20S proteasome in human HL60 cells using Suc-LLVY aminoluciferin as substrate after 2 hrs by proteasome-Glo assay; assay type: cell-based
SEM cells [6] = experiment: Inhibition of proteasome in human SEM cells assessed as increase in aggresome accumulation at 10 nM after 18 hrs by FACS analysis; assay type: cell-based; summary of the method: as §1
PBMC = experiment: cells; assay type: ADME, cell-based; settings: Homo sapiens, 72 h
SEM cells [7] = experiment: Inhibition of proteasome in human SEM cells assessed as increase in aggresome accumulation at 10 nM after 18 hrs by fluorescence microscopic method; assay type: cell-based; summary of the method: as §1
SEM cells [8] = experiment: Inhibition of proteasome in human SEM cells assessed as increase in cleaved PARP expression at 1 to 100 nM after 24 hrs by immunoblot assay; assay type: cell-based
Summary of the method: (§2)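 Cells treated with compounds for 24 h; lysates immunoblotted for PARP alongside acetyl-α-tubulin, acetyl-histone H3 and GAPDH.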

SUP-B15 [9] = experiment: Inhibition of proteasome in imatinib-resistant human SUP-B15 cells assessed as increase in cleaved PARP expression at 1 to 100 nM after 24 hrs by immunoblot assay; assay type: cell-based; summary of the method: as §2
Homo sapiens = species: Homo sapiens; experiment: Inhibition of proteasome in human HL60 cells assessed as increase in cleaved PARP expression at 1 to 100 nM after 24 hrs by immunoblot assay; assay type: cell-based
Summary of the method: (§3)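 Cells exposed for 24 h at indicated concentrations; lysates immunoblotted for acetyl-α-tubulin, acetyl-histone H3, PARP, with GAPDH as loading control.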

[10] = Cytotoxicity against human BCP-ALL cells derived from patient 4 after 72 hrs by CellTiter-Glo luminescent cell viability assay; assay type: functional, cell-based
SEM cells [11] = experiment: Cytotoxicity against human SEM cells after 72 hrs by CellTiter-Glo luminescent cell viability assay; assay type: functional, cell-based
Summary of the method: (§4)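 Inhibitors dispensed in increasing concentrations (50 nM–25 μM) and cells exposed 72 h. Viability read by ATP-dependent luminescence (CellTiter-Glo). Raw data normalized to controls. IC50 obtained by sigmoid dose–response fit with non-linear regression.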

[12] = molecular target: T2, Protein deacetylase HDAC6 (Homo sapiens) (UniProt Q9UBN7); settings: 0.1 to 10 uM
T2 sequence (whole entry): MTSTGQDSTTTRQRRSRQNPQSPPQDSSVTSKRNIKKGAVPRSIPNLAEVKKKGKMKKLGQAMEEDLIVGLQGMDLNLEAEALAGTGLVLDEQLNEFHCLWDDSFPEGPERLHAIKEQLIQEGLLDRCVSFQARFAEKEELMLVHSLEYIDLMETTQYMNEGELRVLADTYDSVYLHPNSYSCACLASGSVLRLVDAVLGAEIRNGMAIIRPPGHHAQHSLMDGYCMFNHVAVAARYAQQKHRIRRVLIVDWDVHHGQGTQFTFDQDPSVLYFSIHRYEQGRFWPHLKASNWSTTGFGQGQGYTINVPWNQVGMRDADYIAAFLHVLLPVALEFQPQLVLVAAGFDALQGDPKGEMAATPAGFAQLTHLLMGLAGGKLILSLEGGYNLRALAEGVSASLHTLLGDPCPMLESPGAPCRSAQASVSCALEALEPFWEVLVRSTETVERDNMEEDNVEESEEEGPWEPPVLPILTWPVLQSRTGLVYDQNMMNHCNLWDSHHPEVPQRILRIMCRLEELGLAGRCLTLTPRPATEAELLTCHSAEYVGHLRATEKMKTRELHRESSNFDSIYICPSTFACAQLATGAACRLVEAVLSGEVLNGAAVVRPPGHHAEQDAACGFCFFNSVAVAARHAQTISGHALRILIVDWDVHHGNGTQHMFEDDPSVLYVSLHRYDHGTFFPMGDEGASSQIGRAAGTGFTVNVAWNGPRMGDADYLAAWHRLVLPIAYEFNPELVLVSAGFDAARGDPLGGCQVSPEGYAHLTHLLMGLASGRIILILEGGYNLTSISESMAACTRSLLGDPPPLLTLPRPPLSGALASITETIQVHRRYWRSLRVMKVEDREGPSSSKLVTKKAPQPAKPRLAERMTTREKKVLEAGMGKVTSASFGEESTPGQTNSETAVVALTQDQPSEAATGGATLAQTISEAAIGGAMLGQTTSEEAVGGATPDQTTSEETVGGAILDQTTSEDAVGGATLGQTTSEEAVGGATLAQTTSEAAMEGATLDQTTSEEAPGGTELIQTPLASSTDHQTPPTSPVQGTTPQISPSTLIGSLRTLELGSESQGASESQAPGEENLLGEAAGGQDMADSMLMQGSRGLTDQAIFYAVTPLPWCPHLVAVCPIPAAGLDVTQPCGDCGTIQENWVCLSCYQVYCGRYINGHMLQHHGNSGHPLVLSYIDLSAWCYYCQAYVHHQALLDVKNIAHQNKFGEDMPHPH

SUP-B15 [13] = experiment: Cytotoxicity against imatinib-resistant human SUP-B15 cells after 72 hrs by CellTiter-Glo luminescent cell viability assay; assay type: functional, cell-based; settings: SUP-B15, 72 h
[14] = Cytotoxicity against human BCP-ALL cells derived from patient 1 after 72 hrs by CellTiter-Glo luminescent cell viability assay; assay type: functional, cell-based
KCL-22 [15] = experiment: Cytotoxicity against human KCL22 cells after 72 hrs by CellTiter-Glo luminescent cell viability assay; assay type: functional, cell-based; settings: KCL-22, 72 h; summary of the method: as §4
[16] = molecular target: T2, Protein deacetylase HDAC6 (Homo sapiens); experiment: Inhibition of HDAC6 in human HL60 cells assessed as increase in acetyl-alpha tubulin expression at 0.1 to 10 uM after 24 hrs by immunoblot assay; assay type: cell-based; summary of the method: as §3
[17] = molecular target: T2, Protein deacetylase HDAC6 (Homo sapiens); experiment: Inhibition of HDAC6 in human SEM cells assessed as increase in acetyl-histone H3 expression at 0.1 to 10 uM after 24 hrs by immunoblot assay; assay type: cell-based; summary of the method: as §3
[18] = molecular target: T2, Protein deacetylase HDAC6 (Homo sapiens); experiment: Inhibition of HDAC6 in imatinib-resistant human SUP-B15 cells assessed as increase in acetyl-histone H3 expression at 0.1 to 10 uM after 24 hrs by immunoblot assay; assay type: cell-based; summary of the method: as §3
KCL-22 [19] = experiment: Cytotoxicity against imatinib-resistant human KCL22 cells after 72 hrs by CellTiter-Glo luminescent cell viability assay; assay type: functional, cell-based; settings: KCL-22, 72 h; summary of the method: as §4
HL-60 = experiment: Cytotoxicity against human HL60 cells after 72 hrs by CellTiter-Glo luminescent cell viability assay; assay type: functional, cell-based; settings: HL-60, 72 h
[20] = Cytotoxicity against human BCP-ALL cells derived from patient 2 after 72 hrs by CellTiter-Glo luminescent cell viability assay; assay type: functional, cell-based
Summary of the method: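 Compounds dispensed digitally at increasing concentrations, 50 nM–25 μM; viability read by CellTiter-Glo luminescence after 72 h. Raw data normalized to controls, IC50 from sigmoid dose curve by non-linear regression. Patient samples: primary cells from newly diagnosed or relapsed patients, cultured in stem cell expansion or mononuclear cell medium.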

[21] = molecular target: T2, Protein deacetylase HDAC6 (Homo sapiens); settings: SEM, 1.6 uM
[22] = Cytotoxicity against human RPMI18226 cells after 72 hrs by CellTiter-Glo luminescent cell viability assay; assay type: functional, cell-based; settings: RPMI18226, 72 h
[23] = molecular target: T2, Protein deacetylase HDAC6 (Homo sapiens); experiment: Inhibition of HDAC6 in imatinib-resistant human SUP-B15 cells assessed as increase in acetyl-alpha tubulin expression at 0.1 to 10 uM after 24 hrs by immunoblot assay; assay type: cell-based; summary of the method: as §3
[24] = molecular target: T2, Protein deacetylase HDAC6 (Homo sapiens); experiment: Inhibition of HDAC6 in human SEM cells assessed as increase in acetyl-alpha tubulin expression at 0.1 to 10 uM after 24 hrs by immunoblot assay; assay type: cell-based; summary of the method: as §3
[25] = Cytotoxicity against human BCP-ALL cells derived from patient 3 after 72 hrs by CellTiter-Glo luminescent cell viability assay; assay type: functional, cell-based
SEM cells [26] = experiment: Antiproliferative activity against human SEM cells at IC50 to 2 times IC50 after 24 to 72 hrs by trypan exclusion method; assay type: functional, cell-based
[27] = molecular target: T2, Protein deacetylase HDAC6 (Homo sapiens); settings: SUP-B15, 0.1 to 10 uM
[28] = molecular target: T2, Protein deacetylase HDAC6 (Homo sapiens); settings: SEM, 0.1 to 10 uM
[29] = molecular target: T2, Protein deacetylase HDAC6 (Homo sapiens); experiment: Inhibition of HDAC6 in human HL60 cells assessed as increase in acetyl-histone H3 expression at 0.1 to 10 uM after 24 hrs by immunoblot assay; assay type: cell-based; summary of the method: as §3

For `CC(C)C[C@@H](C=O)NC(=O)[C@H](CC(C)C)NC(=O)[C@H](CC(C)C)NC(=O)OCc1ccccc1` (Cbz-Leu-Leu-Leu-aldehyde), the inhibition (SEM cells [1]) was “Active” and the inhibition (SEM cells [2]) was “Active”.
Compound `O=C(CCCCCCC(=O)Nc1ccccc1)NO` [VORINOSTAT] has an IC50 [3] of over 25 µM, an IC50 [4] of over 25 µM and an IC50 [5] of over 25 µM.
With `CC(C)C[C@H](NC(=O)[C@H](Cc1ccccc1)NC(=O)c1cnccn1)B(O)O` [BORTEZOMIB] the inhibition (SEM cells [6]) was “Active”, the IC50 (PBMC) was under 0.035 µM and the inhibition (SEM cells [7]) was “Active”. For the same compound, the inhibition (SEM cells [8]) was “Active”, the inhibition (SUP-B15 [9]) was “Active” and the inhibition (Homo sapiens) was “Active”.
With `O=C(CCCCCCNC(=O)c1cnc(N(c2ccccc2)c2ccccc2)nc1)NO` [RICOLINOSTAT] the IC50 [10] was 0.54 µM, the IC50 (SEM cells [11]) was 1.61 µM and the inhibition [12] was “Active”. It also gave an IC50 (SUP-B15 [13]) of 3.54 µM, an IC50 (PBMC) of under 3.6 µM and an IC50 [14] of 0.29 µM. The IC50 (KCL-22 [15]) was 3.75 µM, the inhibition [16] was “Active” and the inhibition [17] was “Active”. The inhibition [18] was “Active”, the IC50 (KCL-22 [19]) was 3.38 µM and the IC50 (HL-60) was 2.36 µM. For the same compound, the IC50 [20] was 0.58 µM, the inhibition [21] was “Active” and the IC50 [3] was over 25 µM. The IC50 [22] was 1.97 µM, the IC50 [4] was over 25 µM and the inhibition [23] was “Active”. The inhibition [24] was “Active”, the IC50 [5] was over 25 µM and the IC50 [25] was 4.45 µM. The Activity (SEM cells [26]) was “Active”, the inhibition [27] was “Active” and the inhibition [28] was “Active”. The inhibition [29] was “Active”.
